Only some compounds are listed: those with a hit (about 1.6% of all), similar ones and a draw of the others.
MBD2 DNA inh: inhibitors of MBD2 binding to methylated DNA, primary screen, biochemical, TR-FRET, DNA-binding domain, human | Methyl-CpG-binding domain protein 2 (Homo sapiens), Q9UBB5 | MBD2 binding to methylated oligonucleotide | inhibition, % at 4.4 µM | hit rate 0.31% among 370,000; in the data active = inhibition above about 13%
Target sequence (Q9UBB5 whole entry, looked up, the tested form may be a part): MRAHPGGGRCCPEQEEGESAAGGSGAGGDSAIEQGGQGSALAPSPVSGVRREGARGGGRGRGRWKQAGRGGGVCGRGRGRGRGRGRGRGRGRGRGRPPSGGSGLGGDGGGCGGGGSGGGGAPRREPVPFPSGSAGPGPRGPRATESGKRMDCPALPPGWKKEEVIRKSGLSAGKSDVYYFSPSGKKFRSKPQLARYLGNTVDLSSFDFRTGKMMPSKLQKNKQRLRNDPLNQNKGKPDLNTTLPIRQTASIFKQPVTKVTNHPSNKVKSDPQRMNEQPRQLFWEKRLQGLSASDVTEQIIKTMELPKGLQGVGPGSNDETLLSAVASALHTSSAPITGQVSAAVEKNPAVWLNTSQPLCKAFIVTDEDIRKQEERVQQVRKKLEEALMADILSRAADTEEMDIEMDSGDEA
LEDGF integ inh: blockers of LEDGF/p75-dependent integrase strand transfer – biochemical, TR-FRET, high throughput, primary screen; HIV-1 integrase (with human LEDGF/p75); TR-FRET IN-LEDGF/p75 DNA integration, Eu/Cy5; inhibition, % at 3.7 µM; hit rate 0.64% among 370,000;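 active = inhibition above the screen-wide mean plus 3 SD, cut at about 13% in these data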;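 also: signal is the Cy5 over europium emission ratio at 671 and 618 nm; 0% = plate median of compound wells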
UHRF1 binding: UHRF1 methylated DNA binding inhibitors, primary screen, counter-screen for MBD2 inhibitor project, biochemical, TR-FRET, human UHRF1, single concentration; UHRF1 binding to methylated oligo; inhibition, % at 4.4 µM; hit rate 0.75% among 370,000; in the data active = inhibition above about 21%;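 also: UHRF1 SRA domain binding a hemimethylated CpG hairpin DNA probe; 0% = median of test compound wells and 100% = reference inhibitor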
TDP2 absorb: human TDP2 enzyme inhibitors, primary screen, biochemical, epi absorbance, recombinant enzyme; T5PNP hydrolysis, p-nitrophenol absorbance 415 nm; inhibition, % at 12.8 µM; hit rate 0.34% among 370,000;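 active = inhibition above the mean of all tested compounds plus 3 SD, set per campaign, cut at about 25% in these data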;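 also: 0% = DMSO with enzyme and 100% = buffer with substrate but no TDP2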
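Test system: human TDP2 enzyme; Input: 120 nM TDP2 per well; Buffer or medium: Mg2+-containing Tris-HCl buffer, pH 7.5; Reagent: 5 mM T5PNP; Dosing: 12.8 µM single point, 1% DMSO; Incubation: reaction 2 h, 37 °C; Detection: p-Nitrophenol epi absorbance; Read-out: % inhibition relative to enzyme-containing and enzyme-free wells; Replicates: single well per compound.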
* hit, by the source's call.

Results for CCOc1ccccc1N1C(=O)CC(Nc2ccc(N3CCOCC3)cc2)C1=O (stereo not drawn) ?
MBD2 DNA inh: 2; LEDGF integ inh: 11; UHRF1 binding: -2; TDP2 absorb: 22

Results for CCCCN(CC)c1nc(N)c2c(N)nc(OCC)cc2c1C#N ?
MBD2 DNA inh: -4; LEDGF integ inh: -1; UHRF1 binding: 38*; TDP2 absorb: -10

How did COc1cc2c(c(OC)c1OC)-c1ccc(NC(=O)c3ccc(F)cc3)c(=O)cc1[C@@H](NC(C)=O)CC2 do in these assays?
MBD2 DNA inh: 8; LEDGF integ inh: 7; UHRF1 binding: 21*; TDP2 absorb: 19

What do the screens show for `COc1ccc(NC(=O)CN2CCN(c3ccccc3C)CC2)cc1`?
MBD2 DNA inh: 0; LEDGF integ inh: -1; UHRF1 binding: 79*; TDP2 absorb: 3

What do the screens show for `CSc1nnc(CNS(=O)(=O)c2ccc(Cl)cc2)n1C`?
MBD2 DNA inh: -3; LEDGF integ inh: -1; UHRF1 binding: 26*; TDP2 absorb: -3

What do the screens show for `O=C(O)c1ccccc1C(=O)c1ccc(Sc2ccc(Cl)cc2)c([N+](=O)[O-])c1`?
MBD2 DNA inh: 0; LEDGF integ inh: 1; UHRF1 binding: 21*; TDP2 absorb: -13

Results for CCN(CC)CCNC(=O)c1cc2c(-c3cccc(OC)c3)nn(C)c2s1 ?
MBD2 DNA inh: 6; LEDGF integ inh: -2; UHRF1 binding: 7; TDP2 absorb: 13

What do the screens show for `COCCCN1C(=O)C(=O)/C(=C(/O)c2ccccc2)C1c1ccc(N(C)C)cc1` (stereo not drawn)?
MBD2 DNA inh: 2; LEDGF integ inh: 2; UHRF1 binding: -1; TDP2 absorb: -4

How did CCCCCCN1CCS(=O)(=O)N(Cc2ccc(F)cc2)C(C(=O)OC)C1 (stereo not drawn) do in these assays?
MBD2 DNA inh: 0; LEDGF integ inh: 2; UHRF1 binding: 0; TDP2 absorb: -15

Results for O=C(N/N=C/c1ccoc1)c1cc(O)cc(O)c1 ?
MBD2 DNA inh: 5; LEDGF integ inh: 8; UHRF1 binding: 28*; TDP2 absorb: 0

How did Clc1ccc([C@H]2OC[C@@]3(CNCCN4CCOCC4)CS[C@H](c4ccc(Cl)cc4)N23)cc1 do in these assays?
MBD2 DNA inh: -1; LEDGF integ inh: 2; UHRF1 binding: -2; TDP2 absorb: 7

How did CCCCCC(=O)N1CC2(C)CN(C(=O)CCCCC)CC(C)(C1)C2=O do in these assays?
MBD2 DNA inh: 15*; LEDGF integ inh: 6; UHRF1 binding: 23*; TDP2 absorb: 7

Results for Cc1ccc(S(=O)(=O)N2CCCCC2)cc1NC(=O)c1ccco1 ?
MBD2 DNA inh: -1; LEDGF integ inh: 4; UHRF1 binding: 1; TDP2 absorb: -1

How did CCSc1nc2[nH]ncc2c(=O)[nH]1 do in these assays?
MBD2 DNA inh: -1; LEDGF integ inh: -1; UHRF1 binding: 0; TDP2 absorb: 8

What do the screens show for `COC(=O)c1ccc2nc(C3CCCCC3)c(Cc3cccc(Cl)c3)n2c1`?
MBD2 DNA inh: 12; LEDGF integ inh: -2; UHRF1 binding: 23*; TDP2 absorb: 5

How did COc1cc2c(cc1NC(=O)CSc1nnc(-c3cccnc3)n1-c1ccc(Br)cc1)oc1ccccc12 do in these assays?
MBD2 DNA inh: -2; LEDGF integ inh: 2; UHRF1 binding: -1; TDP2 absorb: 6

Results for COc1ccc(Cc2nnc(NC(=O)C(C)C)s2)cc1 ?
MBD2 DNA inh: 12; LEDGF integ inh: 1; UHRF1 binding: 30*; TDP2 absorb: 13

What do the screens show for `CO/N=C\C(=N\Nc1ccc(OC)cc1)C(=O)c1ccccc1`?
MBD2 DNA inh: -6; LEDGF integ inh: 0; UHRF1 binding: 38*; TDP2 absorb: -12

What do the screens show for `COC(=O)/C=c1/s/c(=C(/C#N)C(=O)N2CCOCC2)n(-c2ccccc2)c1=O`?
MBD2 DNA inh: 2; LEDGF integ inh: -2; UHRF1 binding: 80*; TDP2 absorb: -9

What do the screens show for `CNS(=O)(=O)/C=C/c1ccccc1CCNC(=O)OC(C)(C)C`?
MBD2 DNA inh: -2; LEDGF integ inh: 5; UHRF1 binding: 0; TDP2 absorb: -11

Results for c1ccc2c(-c3c[nH]c4ccccc34)c3ccccc3nc2c1 ?
MBD2 DNA inh: 1; LEDGF integ inh: -2; UHRF1 binding: -2; TDP2 absorb: 9

Results for Oc1cc(Nc2cccnc2)cc2cccnc12 ?
MBD2 DNA inh: -6; LEDGF integ inh: 0; UHRF1 binding: 0; TDP2 absorb: -9

Results for COc1cccc(N2CCN(C(=O)c3ccc(CS(=O)c4ccccc4C)o3)CC2)c1 (stereo not drawn) ?
MBD2 DNA inh: 2; LEDGF integ inh: 2; UHRF1 binding: 1; TDP2 absorb: -11

Results for CCC(CC)C(=O)Nc1cccc(C(=O)Nc2nnc(C)s2)c1 ?
MBD2 DNA inh: -4; LEDGF integ inh: -3; UHRF1 binding: 23*; TDP2 absorb: -2

Results for O=C(NCc1ccco1)C1CCCN(S(=O)(=O)c2ccc([N+](=O)[O-])cc2)C1 (stereo not drawn) ?
MBD2 DNA inh: 2; LEDGF integ inh: 1; UHRF1 binding: 3; TDP2 absorb: -3

What do the screens show for `COc1ccc(NS(=O)(=O)c2cccc(C(=O)NCC3(N4CCCCC4)CCCCC3)c2)cc1`?
MBD2 DNA inh: 3; LEDGF integ inh: 3; UHRF1 binding: 25*; TDP2 absorb: 1

How did COc1cc(/C=C/C(=O)c2ccccc2)cc(OC)c1OC do in these assays?
MBD2 DNA inh: -6; LEDGF integ inh: 1; UHRF1 binding: 1; TDP2 absorb: -10

What do the screens show for `O=C1[C@H](c2ccccc2)[C@@H](c2ccccc2)N1c1ccncc1`?
MBD2 DNA inh: 9; LEDGF integ inh: -1; UHRF1 binding: 22*; TDP2 absorb: 1

Results for S=C(NC1CCCCC1)N1CCN(Cc2ccccc2)CC1 ?
MBD2 DNA inh: 5; LEDGF integ inh: -2; UHRF1 binding: 21*; TDP2 absorb: 8

Results for CC(O)CCC(=O)NNC1CC(=O)N(c2ccccc2)C1=O (stereo not drawn) ?
MBD2 DNA inh: -2; LEDGF integ inh: 2; UHRF1 binding: -1; TDP2 absorb: -2

Results for Cn1nc(CC(=O)Nc2ncc(Br)s2)c2ccccc2c1=O ?
MBD2 DNA inh: 7; LEDGF integ inh: -1; UHRF1 binding: 22*; TDP2 absorb: 0

Results for CC(C)(C)c1ccc(O)c(N=Cc2cc3c(cc2[N+](=O)[O-])OCO3)c1 ?
MBD2 DNA inh: -2; LEDGF integ inh: 7; UHRF1 binding: -3; TDP2 absorb: -6

Bioassay records: PubChem, The Scripps Research Institute Molecular Screening Center
